From ChEMBL document CHEMBL4043304, “Synthesis and Evaluation of Hydrogen Peroxide Sensitive Prodrugs of Methotrexate and Aminopterin for the Treatment of Rheumatoid Arthritis” (J Med Chem, 2018)
In brackets after ≈: the same amount, converted by molar mass. Activity calls are given as the source filed them. The calls are words filed in the database; no cut-off is given here.

Key:
[1] = Prodrug activation in DMSO/PBS mixture assessed as formation of aminopterin at 50 uM after <3 hrs in presence of 0.5 mM H2O2 by RP-UPLC-MS method
In short: (§1)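 50 µM prodrug in 30% DMSO/PBS pH 7.4 at 37 °C with diclofenac internal standard. Started with H2O2 at 0.5 mM final. Sampled 5 min to 4 h (some compounds to 48 h). RP-UPLC-UV at 306 nm. No-H2O2 control run in parallel. Triplicate.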

[2] = Prodrug activation in DMSO/PBS mixture assessed as formation of aminopterin at 100 uM after 2 to 48 hrs in presence of 0.25 to 10 mM H2O2 […]
[3] = Prodrug activation in DMSO/PBS mixture assessed as formation of aminopterin at 50 uM measured within 2 hrs in presence of 0.5 mM H2O2 by RP-UPLC-MS method; in short: as §1
[4] = Prodrug activation in DMSO/PBS mixture assessed as formation of (S)-dimethyl 2-(4-((2,4-diaminopteridin-6-yl)methylamino)benzamido)pentanedioate at 50 uM measured within 2 hrs in presence of 0.5 mM H2O2 by RP-UPLC-MS method; in short: as §1
[5] = Prodrug activation in DMSO/PBS mixture assessed as formation of (S)-2-(4-(((2,4-diaminopteridin-6-yl)methyl)(4-hydroxybenzyl)amino)benzamido)pentanedioic acid at 50 uM measured within 2 hrs in presence of 0.5 mM H2O2 by RP-UPLC-MS method; in short: as §1
[6] = Kinetic solubility of the compound in DMSO/PBS mixture after 20 hrs by RP-UPLC-UV method; type: physicochemical; conditions: read-out: Kinetic_solubility
In short: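 100 µM compound in 1% DMSO/PBS pH 7.4, shaken 20 h at 37 °C. Centrifuged to remove insoluble material; supernatant quantified by RP-UPLC-UV at 306 nm. Triplicate.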

[7] = Half life in PBS/DMSO mixture at pH 7.4 by RP-UPLC-UV method; type: physicochemical
[8] = Half life in SGF by RP-UPLC-UV method; type: physicochemical
In short: (§2)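 SGF or SIF (SIF adjusted to pH 7.5) dosed from a 10 mM DMSO stock. Incubated at 37 °C and sampled at 0, 1, 2, 4 and 24 h. Run in triplicate.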

[9] = Half life in SIF by RP-UPLC-UV method; type: physicochemical; in short: as §2
[10] = Half life in human plasma at 20 uM by RP-UPLC-UV method; type: ADME, cell-free
In short: (§3)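 Reconstituted lyophilized human or mouse plasma mixed about 1:1 with PBS and pre-warmed to 37 °C. Compound added to 20 µM final. […] Procaine (human) and diltiazem (mouse) as controls.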

[11] = Half life in mouse plasma at 20 uM by RP-UPLC-UV method; type: ADME, cell-free; in short: as §3
[12] = Intrinsic clearance in human liver microsomes at 10 uM after 5 to 60 mins by RP-UPLC-UV method; type: ADME, microsome; conditions: read-out: CLH
In short: (§4)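 Pooled male liver microsomes (human, or CD-1 mouse) in PBS at 37 °C with 10 µM compound. Reaction started with NADPH. Aliquots taken 0–60 min (mouse also 120 and 240 min) and quenched with cold MeCN/diclofenac. Read by RP-UPLC-UV, ln[C] vs time, first order. No-NADPH control run; verapamil (human) or diphenhydramine (mouse) as reference.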

[13] = Intrinsic clearance in CD1 mouse liver microsomes at 10 uM after 5 to 240 mins by RP-UPLC-UV method; type: ADME, microsome; conditions: read-out: CLH; in short: as §4
[14] = Chemical stability in PBS/DMSO mixture at pH 7.4 after 24 hrs by RP-UPLC-UV method; type: physicochemical; conditions: read-out: Stability
[15] = Metabolic stability in human plasma at 20 uM after 24 hrs by RP-UPLC-UV method; type: ADME, cell-free; conditions: read-out: Stability; in short: as §3
[16] = Metabolic stability in mouse plasma at 20 uM after 8 hrs by RP-UPLC-UV method; type: ADME, cell-free; conditions: read-out: Stability; in short: as §3
NCI-H460 [17] = test: Cytotoxicity against human NCI-H460 cells assessed as decrease in cell viability after 48 hrs by MTS assay; type: functional, cell-based
In short: (§5)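 MCF-7 (DMEM) or NCI-H460 (RPMI), 10% FBS, seeded at 10^4 or 7×10^3 cells/well respectively and attached for 24 h. Exposed to serial compound concentrations for 48 h, then MTS read at 490 nm. DMSO ≤0.4% matched controls. Triplicate. IC50 by non-linear regression.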

MCF7 [18] = test: Cytotoxicity against human MCF7 cells assessed as decrease in cell viability after 48 hrs by MTS assay; type: functional, cell-based; in short: as §5
NCI-H460 [19] = test: Cytotoxicity against human NCI-H460 cells assessed as decrease in cell viability preincubated with H2O2 for 24 hrs followed by cell addition measured after 48 hrs by MTS assay; type: functional, cell-based
In short: (§6)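 Compound pre-activated at 125 µM with 1.25 mM H2O2 in DMSO:PBS 1:1, 24 h at 21 °C. Then added to MCF-7 or NCI-H460 cells (24 h attached) for 48 h. Final H2O2 <10 µM. MTS read at 490 nm. Triplicate. IC50 by non-linear regression.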

MCF7 [20] = test: Cytotoxicity against human MCF7 cells assessed as decrease in cell viability preincubated with H2O2 for 24 hrs followed by cell addition measured after 48 hrs by MTS assay; type: functional, cell-based; in short: as §6
Mus musculus [21] = test: Antiarthritic activity in collagen-induced DBA/1J mouse arthritis model assessed as decrease in incidence of arthritis at 8.8 mg/kg, ip administered daily for 2 weeks starting on day 27 post first immunization measured thrice per week during compound dosing relative to control; type: functional, organism-based
In short: (§7)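 Male DBA/1J mice (8–9 wk, n = 8/group). Arthritis induced by intradermal tail-base immunization with 100 µg chicken type-II collagen in CFA on day −1, with a 50 µg boost on day 21. Daily i.p. dosing in 2% DMSO/PBS for 14 days from day 27. Blinded scoring three times weekly, 0–15 per limb (max 60). Vehicle group as control. Mann-Whitney test.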

Mus musculus [22] = test: Antiarthritic activity in collagen-induced DBA/1J mouse arthritis model assessed as reduction of macroscopic score at 8.8 mg/kg, ip administered daily for 2 weeks starting on day 27 post first immunization measured thrice per week during compound dosing relative to control; type: functional, organism-based; in short: as §7
Mus musculus [23] = test: Toxicity in collagen-induced DBA/1J mouse arthritis model assessed as decrease in body weight at 8.8 mg/kg, ip administered daily for 2 weeks starting on day 27 post first immunization measured thrice per week during compound dosing; type: organism-based; conditions: in vivo, 336 h
In short: (§8)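 CIA in male DBA/1J mice (8–9 wk, n = 8/group) from chicken type-II collagen/CFA immunization (day −1, boost day 21). Daily i.p. dosing in 2% DMSO/PBS for 14 days starting day 27. Body weight recorded three times weekly as a general-health indicator, compared with vehicle. Data are mean ± SEM.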

[24] = Prodrug activation in DMSO/PBS mixture assessed as formation of methotrexate at 50 uM after <3 hrs in presence of 0.5 mM H2O2 by RP-UPLC-MS method; in short: as §1
[25] = Prodrug activation in DMSO/PBS mixture assessed as formation of methotrexate at 100 uM after 24 hrs in presence of 0.25 to 10 mM H2O2 by RP-UPLC-MS method
In short: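 Prodrug from 1 mM DMSO stock in PBS pH 7.4 with diclofenac internal standard. Started with H2O2 solutions of 10, 5, 1, 0.5 or 0.25 mM (stock concentrations). Incubated at 37 °C and sampled 5 min to 24 h (48 h for some). RP-UPLC-UV at 306 nm. PBS-only control run. Triplicate.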

Mus musculus [26] = test: Antiarthritic activity in collagen-induced DBA/1J mouse arthritis model assessed as decrease in incidence of arthritis at 9.7 mg/kg, ip administered daily for 2 weeks starting on day 27 post first immunization measured thrice per week during compound dosing relative to control; type: functional, organism-based; in short: as §7
Mus musculus [27] = test: Antiarthritic activity in collagen-induced DBA/1J mouse arthritis model assessed as reduction of macroscopic score at 9.7 mg/kg, ip administered daily for 2 weeks starting on day 27 post first immunization measured thrice per week during compound dosing relative to control; type: functional, organism-based; in short: as §7
Mus musculus [28] = test: Toxicity in collagen-induced DBA/1J mouse arthritis model assessed as decrease in body weight at 9.7 mg/kg, ip administered daily for 2 weeks starting on day 27 post first immunization measured thrice per week during compound dosing; type: organism-based; conditions: in vivo, 336 h; in short: as §8
[29] = Prodrug activation in DMSO/PBS mixture assessed as formation of (S)-dimethyl 2-(4-(((2,4-diaminopteridin-6-yl)methyl)(4-hydroxybenzyl)amino)benzamido)pentanedioate at 50 uM measured within 2 hrs in presence of 0.5 mM H2O2 by RP-UPLC-MS method; in short: as §1
[30] = Prodrug activation in DMSO/PBS mixture assessed as formation of (S)-dimethyl 2-(4-((2,4-diaminopteridin-6-yl)methylamino)benzamido)pentanedioate at 50 uM after 2 hrs in presence of 0.5 mM H2O2 by RP-UPLC-MS method
Mus musculus [31] = test: Antiarthritic activity in collagen-induced DBA/1J mouse arthritis model assessed as decrease in incidence of arthritis at 6.8 mg/kg, ip administered daily for 2 weeks starting on day 27 post first immunization measured thrice per week during compound dosing relative to control; type: functional, organism-based
In short: (§9)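 Male DBA/1J mice, 8–9 weeks. CIA induced by intradermal/subcutaneous tail-base immunization with 100 µg chicken type-II collagen in CFA on day -1, boosted with 50 µg on day 21. From day 27, i.p. dosing once daily for 14 days in 2% DMSO/PBS vehicle, n = 8 per group. Three times weekly, blinded limb scoring (0–15 per limb, max 60) and body weight. Reported as mean ± SEM; one-tailed Mann-Whitney test.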

Mus musculus [32] = test: Antiarthritic activity in collagen-induced DBA/1J mouse arthritis model assessed as reduction of macroscopic score at 6.8 mg/kg, ip administered daily for 2 weeks starting on day 27 post first immunization measured thrice per week during compound dosing relative to control; type: functional, organism-based; in short: as §9
Mus musculus [33] = test: Toxicity in collagen-induced DBA/1J mouse arthritis model assessed as decrease in body weight at 6.8 mg/kg, ip administered daily for 2 weeks starting on day 27 post first immunization measured up to day 33; type: organism-based; conditions: in vivo, 336 h; in short: as §9

SMILES	Drug metabolism [3]	Drug metabolism [4]	solubility kinetic at 20 h [6] [µM]	half-life [7] [h]	half-life [8] [h]	half-life [9] [h]	half-life at 20 µM [10] [h]	half-life at 20 µM [11] [h]	microsomal CLint at 10 µM [12] [µL/min/mg]	microsomal CLint at 10 µM [13] [µL/min/mg]	remaining at 24 h [14] [%]	remaining at 24 h, 20 µM [15] [%]	remaining at 8 h, 20 µM [16] [%]	Activity (NCI-H460 [17])	Activity (MCF7 [18])	Activity (NCI-H460 [19])	Activity (MCF7 [20])	other results
Nc1nc(N)c2nc(CN(Cc3ccc(B(O)O)cc3)c3ccc(C(=O)N[C@@H](CCC(=O)O)C(=O)O)cc3)cnc2n1	Metabolite not detected	Metabolite not detected	83 (≈ 47.7 µg/mL)	577	770	866	56	63	1.2	2.6	> 90	82	91	inactive	inactive	Active	Active	Drug metabolism [1]: Metabolite detected; Drug metabolism [2]: Metabolite detected; Drug metabolism [5]: Metabolite detected; Activity (Mus musculus [21]): Active; Activity (Mus musculus [22]): Active; Activity (Mus musculus [23]): Non-Toxic
CN(Cc1cnc2nc(N)nc(NC(=O)OCc3ccc(B(O)O)cc3)c2n1)c1ccc(C(=O)N[C@@H](CCC(=O)O)C(=O)O)cc1	–	–	87 (≈ 55 µg/mL)	238	8	239	70	17	2.2	6.4	> 90	70	62	inactive	inactive	Active	Active	Drug metabolism [24]: Metabolite detected; Drug metabolism [25]: Metabolite detected; Activity (Mus musculus [26]): Active; Activity (Mus musculus [27]): Active; Activity (Mus musculus [28]): Non-Toxic
COC(=O)CC[C@H](NC(=O)c1ccc(N(Cc2ccc(B(O)O)cc2)Cc2cnc3nc(N)nc(N)c3n2)cc1)C(=O)OC	Metabolite not detected	Metabolite not detected	4.1 (≈ 2.47 µg/mL)	–	–	–	–	–	–	–	–	–	–	–	–	–	–	Drug metabolism [29]: Metabolite detected; Drug metabolism [30]: Metabolite detected
Nc1nc(N)c2nc(CNc3ccc(C(=O)N[C@@H](CCC(=O)O)C(=O)O)cc3)cnc2n1 [AMINOPTERIN]	–	–	> 1000	–	–	–	–	–	–	–	–	–	–	Active	Active	–	–	Activity (Mus musculus [31]): Active; Activity (Mus musculus [32]): Active; Activity (Mus musculus [33]): Toxic
